Test results reported in ChEMBL document CHEMBL1165910, “Synthesis and biological evaluation of new [1,2,4]triazino[5,6-b]indol-3-ylthio-1,3,5-triazines and [1,2,4]triazino[5,6-b]indol-3-ylthio-pyrimidines against Leishmania donovani” (Eur J Med Chem, 2010).
In brackets after ≈: the same amount, converted by molar mass. Activity calls are given as the source filed them. The calls are words filed in the database; no cut-off is given here.

Assays:
[1] = system: Leishmania donovani; assay: Antileishmanial activity against Leishmania donovani (MHOM/IN/Dd8) amastigote infected in mouse J774 cells assessed as after 72 hrs by luminometry at 40 ug/ml; format: functional, organism-based
[2] = system: Leishmania donovani; assay: Antileishmanial activity against Leishmania donovani MHOM/IN/Dd8 promastigote carrying firefly luciferase gene infected in mouse J774A1 cells assessed as relative luminescence unit at 40 ug/mL after 72 hrs; format: functional; details: for inhibition at 40 µg/mL: MHOM/IN/Dd8, J774.A1, 72 h; for inhibition: J774.A1
[3] = system: J774.A1; assay: (§1) Selectivity index, ratio of CC50 for mouse J774A1 cells to IC50 for IC50 Leishmania donovani MHOM/IN/Dd8; format: functional
[4] = Cytotoxicity against mouse J774A1 cells after 72 hrs by MTT assay; format: cell-based, J774.A1
Method in brief: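 J774A.1 cells were grown in RPMI with 10% foetal calf serum and 40 µg/mL gentamycin. Exponentially growing cells (1 × 10^4/well) received compound dilutions, made from DMSO stock in complete medium, for 72 h at 37 °C in humidified CO2/air. MTT (5 mg/mL in PBS) was added for 2 h, supernatant removed and formazan dissolved in DMSO. A544 was read, and CC50 (50% viability reduction versus medium-only cells) was estimated by template.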

[5] = system: Leishmania donovani; assay: Antileishmanial activity against Leishmania donovani (MHOM/IN/Dd8) amastigote infected in mouse J774 cells assessed as after 72 hrs by luminometry; format: functional, organism-based; details: for IC50: MHOM/IN/Dd8, J774, 72 h
Method in brief: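 J774 macrophages were seeded at 1.5 × 10^4 cells/well in RPMI-1640 with 10% foetal calf serum at 37 °C under CO2. After 24 h, medium was replaced with medium containing luciferase-transfected stationary-phase promastigotes (2.25 × 10^5/well). Test material at 0.25–10 in complete medium was then added for 72 h at 37 °C. Wells were given PBS plus Steady-Glo and read by luminometer; inhibition was calculated against untreated infected controls.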

[6] = as §1; format: functional, J774.A1
[7] = system: Leishmania donovani; assay: Antileishmanial activity against Leishmania donovani MHOM/IN/Dd8 promastigote carrying firefly luciferase gene infected in mouse J774A1 cells assessed as relative luminescence unit at 0.5 ug/mL after 72 hrs; format: functional; details: MHOM/IN/Dd8, J774.A1, 72 h
[8] = system: Leishmania donovani; assay: Antileishmanial activity against Leishmania donovani MHOM/IN/Dd8 promastigote carrying firefly luciferase gene infected in mouse J774A1 cells assessed as relative luminescence unit at 940 ug/mL after 72 hrs; format: functional, organism-based; details: J774.A1

Row | MIC ([5]; MHOM/IN/Dd8, 72 h) [µM] | IC50 [5] [µM] | Molecule | inhibition at 40 µg/mL [2] [%] | CC50 at 72 h [4] [µM] | Ratio CC50/IC50 [6] | further results
1 |  |  | Cn1c2ccccc2c2nnc(Sc3nc(NCCN4CCOCC4)nc(NCCN4CCOCC4)n3)nc21 | 77.1 |  |  | Activity [1]: inactive; Ratio CC50/IC50 [3]: inactive
2 | 90.8 (≈ 38.2 µg/mL) | 26.3 | CCN1CCN(c2nc(C)cc(Sc3nnc4c5ccccc5n(C)c4n3)n2)CC1 | 100 | 28.1 | 1.06 | 
3 |  |  | CN1CCN(c2nc(Sc3nnc4c5ccccc5n(C)c4n3)nc(N3CCN(C)CC3)n2)CC1 |  |  |  | inhibition [2]: inactive
4 | 20.5 (≈ 9.48 µg/mL) | 4.01 | Cn1c2ccccc2c2nnc(Sc3nc(N4CCCCC4)nc(N4CCCCC4)n3)nc21 | 75.6 | 227 | 56.61 | 
5 | 90.5 (≈ 37.1 µg/mL) | 17.4 | CC(C)Nc1nc(NC(C)C)nc(Sc2nnc3c4ccccc4n(C)c3n2)n1 | 99.3 | 64.5 | 3.71 | 
6 |  |  | Cn1c2ccccc2c2nnc(Sc3nc(NCCCN4CCOCC4)nc(NCCCN4CCOCC4)n3)nc21 |  |  |  | inhibition [2]: inactive
7 | 110 (≈ 41.8 µg/mL) | 18.3 | CCCCNc1nc(C)cc(Sc2nnc3c4ccccc4n(C)c3n2)n1 | 99.7 | 88.4 | 4.82 | 
8 |  |  | Cn1c2ccccc2c2nnc(Sc3nc(N4CCOCC4)nc(N4CCOCC4)n3)nc21 | 43.1 |  |  | 
9 | > 169 | 20.4 | N=C(N)c1ccc(OCCCCCOc2ccc(C(=N)N)cc2)cc1 [PENTAMIDINE] |  | 52.8 |  | inhibition at 0.5 µg/mL [7]: 85%
10 |  |  | Cc1cc(Sc2nnc3c4ccccc4n(C)c3n2)nc(NCCN2CCOCC2)n1 | 51.1 |  |  | 
11 |  |  | Cc1cc(Sc2nnc3c4ccccc4n(C)c3n2)nc(NCCCN2CCOCC2)n1 | 95.1 |  |  | Activity [1]: inactive; Ratio CC50/IC50 [3]: inactive
12 | 26.6 (≈ 13.8 µg/mL) | 15.5 | CCN1CCN(c2nc(Sc3nnc4c5ccccc5n(C)c4n3)nc(N3CCN(CC)CC3)n2)CC1 | 100 | 93.2 | 6 | 
13 |  |  | CCN(CC)CCNc1nc(C)cc(Sc2nnc3c4ccccc4n(C)c3n2)n1 | 99.9 |  |  | Activity [1]: inactive; Ratio CC50/IC50 [3]: inactive
14 |  |  | D-Gluconic acid,2,4:2',4'-O-[oxybis-(oxidostibylidyne)]bis-,trisodium salt, nonahydrate |  |  |  | MIC [5]: 164 µM; Ratio CC50/IC50 [3]: 5.53; inhibition [8]: 40%
15 | 68.7 (≈ 27.9 µg/mL) | 57.8 | Cc1cc(Sc2nnc3c4ccccc4n(C)c3n2)nc(N2CCN(C)CC2)n1 | 99.9 | 29.2 | 0.5 | 
16 | 93.8 (≈ 34.3 µg/mL) | 29.6 | Cc1cc(Sc2nnc3c4ccccc4n(C)c3n2)nc(NC(C)C)n1 | 99.2 | 109 | 3.66 | 
17 |  |  | CCCCNc1nc(NCCCC)nc(Sc2nnc3c4ccccc4n(C)c3n2)n1 | 93.2 | 17.1 |  | Activity [1]: inactive; Ratio CC50/IC50 [3]: inactive
18 | 139 (≈ 54.3 µg/mL) | 25.7 | Cc1cc(Sc2nnc3c4ccccc4n(C)c3n2)nc(N2CCCCC2)n1 | 99.3 | 173 | 6.74 | 
19 |  |  | CCN(CC)CCNc1nc(NCCN(CC)CC)nc(Sc2nnc3c4ccccc4n(C)c3n2)n1 | 49.3 |  |  | 
20 |  |  | Cc1cc(Sc2nnc3c4ccccc4n(C)c3n2)nc(NCCN(C)C)n1 | 100 |  |  | Activity [1]: inactive; Ratio CC50/IC50 [3]: inactive
21 |  |  | CN(C)CCNc1nc(NCCN(C)C)nc(Sc2nnc3c4ccccc4n(C)c3n2)n1 | 68.5 |  |  | 
22 |  |  | Cc1cc(Sc2nnc3c4ccccc4n(C)c3n2)nc(N2CCOCC2)n1 |  |  |  | inhibition [2]: inactive
23 |  |  | Cn1c2ccccc2c2nnc(Sc3nc(NC(C)(C)C)nc(NC(C)(C)C)n3)nc21 | 97.4 |  |  | Activity [1]: inactive; Ratio CC50/IC50 [3]: inactive
24 |  |  | Cc1cc(Sc2nnc3c4ccccc4n(C)c3n2)nc(NC(C)(C)C)n1 | 66.7 |  |  | 
